# Laboratory results published in ChEMBL document CHEMBL1139485, “Tricyclic pyrazoles. 3. Synthesis, biological evaluation, and molecular modeling of analogues of the cannabinoid antagonist 8-chloro-1-(2',4'-dichlorophenyl)-N-piperidin-1-yl-1,4,5,6-tetrahydrobenzo[6,7]cyclohepta[1,2-c]pyrazole-3-carboxamide” (J Med Chem, 2005).
# Calls of active or inactive are those of the source. The calls are words filed in the database; no cut-off is given here.
# What was measured:
# Cannabinoid receptor 2 = Cannabinoid receptor 2 (Mus musculus, UniProt P47936); test: Displacement of [3H]CP-55940 from CB2 receptor in CD1 mouse spleen; format: tissue-based
# Sequence of Cannabinoid receptor 2 (P47936 whole entry): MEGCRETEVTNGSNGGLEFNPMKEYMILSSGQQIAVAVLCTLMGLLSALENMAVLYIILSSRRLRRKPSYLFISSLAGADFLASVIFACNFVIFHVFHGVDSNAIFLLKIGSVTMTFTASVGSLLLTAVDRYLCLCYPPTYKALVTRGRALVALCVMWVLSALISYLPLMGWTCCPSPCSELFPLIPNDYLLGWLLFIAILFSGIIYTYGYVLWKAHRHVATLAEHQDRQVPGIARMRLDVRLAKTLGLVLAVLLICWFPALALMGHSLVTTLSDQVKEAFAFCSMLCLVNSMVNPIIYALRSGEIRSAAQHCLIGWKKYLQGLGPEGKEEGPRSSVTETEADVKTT
# Outline: (§1)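 Membranes from male CD-1 mouse brain (minus cerebellum) for CB1 or spleen for CB2, prepared in ice-cold TME buffer (50 mM Tris-HCl, 1 mM EDTA, 3.0 mM MgCl2, pH 7.4). Filtration, scintillation counting. IC50 from sigmoid fit converted to Ki. Triplicate, ≥5 experiments.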
# Cannabinoid receptor 1 = Cannabinoid receptor 1 (Mus musculus, UniProt P47746); test: Displacement of [3H]CP-55940 from CB1 receptor in CD1 mouse brain; format: tissue-based
# Sequence of Cannabinoid receptor 1 (P47746 whole entry): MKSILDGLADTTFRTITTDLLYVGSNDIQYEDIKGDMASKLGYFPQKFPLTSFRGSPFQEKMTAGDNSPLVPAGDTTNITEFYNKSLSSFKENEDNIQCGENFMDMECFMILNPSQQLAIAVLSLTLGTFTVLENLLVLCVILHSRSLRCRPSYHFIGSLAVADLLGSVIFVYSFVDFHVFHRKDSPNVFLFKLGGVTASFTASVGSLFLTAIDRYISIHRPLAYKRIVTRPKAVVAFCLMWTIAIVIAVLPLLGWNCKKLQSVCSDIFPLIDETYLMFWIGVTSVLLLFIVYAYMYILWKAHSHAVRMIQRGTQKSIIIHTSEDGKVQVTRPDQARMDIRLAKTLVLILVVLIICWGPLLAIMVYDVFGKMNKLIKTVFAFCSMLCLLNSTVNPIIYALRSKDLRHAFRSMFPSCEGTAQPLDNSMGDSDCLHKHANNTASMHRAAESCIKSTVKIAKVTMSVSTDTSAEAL
# Outline: as §1, with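 “7.4). 30–80 μg protein incubated with 0.5–1 nM [3H]CP-55,940, 1 h, 30 °C, with 5 mg/mL fatty-acid-free BSA. Nonspecific binding defined by 1 μM CP-55,940.” for “7.4).”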
# [1] = target: Cannabinoid receptor (Mus musculus) (UniProt P47746+P47936); test: Selectivity for CB1 receptor over CB2 receptor in CD1 mouse; format: protein assay
# Sequence of Cannabinoid receptor (Mus musculus) (P47746 whole entry, looked up): as the sequence (P47746 whole entry) above
# Sequence of Cannabinoid receptor (Mus musculus) (P47936 whole entry, looked up): as the sequence (P47936 whole entry) above
# Mus musculus [2] = test: Increase in upper gastrointestinal motility in CD1 mouse at 0.5 to 1 mg/kg, ip; format: functional; conditions: dose mg/kg 0.5-1; route intraperitoneal
# Outline: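 Male CD-1 mice (20–35 g), n = 15–20 per group. Compound given ip in saline with 0.1% Tween-80, 30 min before intragastric red carmine marker (6% suspension in 0.5% methylcellulose, 0.3 mL/mouse). Killed 20 min later. Distance travelled by the marker head expressed as % of small-intestine length (pylorus to ileocaecal junction). Group mean ± SEM versus vehicle-treated mice, by ANOVA/Newman–Keuls.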
# Mus musculus [3] = test: Effect on upper gastrointestinal motility in CD1 mouse at 0.1 mg/kg, ip; format: functional, organism-based; design: dose 0.1 mg/kg
# Outline: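 Male CD-1 mice (20–35 g), n = 15–20 per group. Drug in saline with 0.1% Tween-80 (12.5 mL/kg) given ip 30 min before intragastric red carmine (6 wt %/v in 0.5% methylcellulose, 0.3 mL/mouse). Mice killed 20 min later. Distance reached by the marker head expressed as % of small intestine length (pylorus to ileocaecal junction). Mean ± SEM.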
# Mus musculus [4] = test: Reversal of 0.5 mg/kg WIN-55212-2-induced inhibitory effect on upper gastrointestinal motility in CD1 mouse at 0.1 mg/kg ip; format: functional, organism-based
# Outline: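 Male CD-1 mice, n = 15–20 per group. Test drug 0.1 mg/kg ip given 10 min before WIN 55,212-2 (0.5 mg/kg ip), both in saline with 0.1% Tween-80. Intragastric carmine marker 20 min after agonist; mice killed 20 min later. Transit measured as % of small intestine length travelled by marker. ANOVA with Newman–Keuls test.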
Ki (Cannabinoid receptor 2),Ki (Cannabinoid receptor 1),Ratio Ki [1],Compound,Activity (Mus musculus [2]),Activity (Mus musculus [3]),Activity (Mus musculus [4])
21 nM (antagonist),0.00035 nM (antagonist),60000,O=C(NN1CCCCC1)c1nn(-c2ccc(Cl)cc2Cl)c2c1CCCc1cc(Cl)ccc1-2,–,–,–
65 nM (antagonist),5.74 nM (antagonist),11.3,Cc1ccc(NC(=O)c2nn(-c3ccc(Cl)cc3Cl)c3c2CCCc2cc(Cl)ccc2-3)cc1,–,–,–
37 nM (antagonist),0.008 nM (antagonist),4620,O=C(NN1CCCCC1)c1nn(-c2ccc(Cl)cc2Cl)c2c1CCCc1cc(Br)ccc1-2,–,–,–
79 nM (antagonist),2.5 nM (antagonist),31.6,O=C(Nc1ccc(Cl)cc1)c1nn(-c2ccc(Cl)cc2Cl)c2c1CCCc1cc(Cl)ccc1-2,–,–,–
0.46 nM (antagonist),0.0052 nM (antagonist),88.5,Cc1ccc2c(c1)CCCc1c(C(=O)NN3CCCCC3)nn(-c3ccc(Cl)cc3Cl)c1-2,–,–,–
1.45 nM (antagonist),4.35 nM (antagonist),0.33,O=C(Nc1ccccc1)c1nn(-c2ccc(Cl)cc2Cl)c2c1CCCc1cc(Cl)ccc1-2,–,–,–

# Further lines, the compound ahead of its results:
Compound,Ki (Cannabinoid receptor 2),Ki (Cannabinoid receptor 1),Ratio Ki [1],Activity (Mus musculus [2]),Activity (Mus musculus [3]),Activity (Mus musculus [4])
O=C(NC1CCCCC1)c1nn(-c2ccc(Cl)cc2Cl)c2c1CCCc1cc(Cl)ccc1-2,0.65 nM (antagonist),0.3 nM (antagonist),2.16,–,–,–
O=C(NN1CCCCC1)c1nn(-c2ccc(Cl)cc2Cl)c2c1Cc1cc(Cl)ccc1-2,0.34 nM (antagonist),2050 nM (antagonist),0.000166,–,–,–
O=C(NN1CCCCCC1)c1nn(-c2ccc(Cl)cc2Cl)c2c1CCCc1cc(Cl)ccc1-2,2 nM (antagonist),0.001 nM (antagonist),2000,65%,inactive,Active
O=C(NN1CCCCC1)c1nn(-c2ccc(Cl)cc2Cl)c2c1CCCc1ccc(Cl)cc1-2,26.8 nM (antagonist),31.2 nM (antagonist),0.86,–,–,–
O=C(Nc1ccc(Cl)c(Cl)c1)c1nn(-c2ccc(Cl)cc2Cl)c2c1CCCc1cc(Cl)ccc1-2,> 500 nM,25.8 nM (antagonist),–,–,–,–
O=C(NN1CCCCC1)c1nn(-c2ccc(Cl)cc2Cl)c2c1CCc1cc(Cl)ccc1-2,227 nM (antagonist),14.8 nM (antagonist),15.3,–,–,–
Cc1ccc2c(c1)CCCc1c(C(=O)NN3CCCC3)nn(-c3ccc(Cl)cc3Cl)c1-2,386 nM (antagonist),0.11 nM (antagonist),3510,–,–,–
COc1ccc(NC(=O)c2nn(-c3ccc(Cl)cc3Cl)c3c2CCCc2cc(Cl)ccc2-3)cc1,43.3 nM (antagonist),0.013 nM (antagonist),3300,–,–,–
O=C(NN1CCCC1)c1nn(-c2ccc(Cl)cc2Cl)c2c1CCCc1cc(Cl)ccc1-2,45 nM (antagonist),0.004 nM (antagonist),11200,–,–,–
O=C(NN1CCCCC1)c1nn(-c2ccc(Cl)cc2Cl)c2c1CCCc1c(Cl)cccc1-2,31.6 nM (antagonist),9.84 nM (antagonist),3.21,–,–,–
O=C(NN1CCCCC1)c1nn(-c2ccc(Cl)cc2Cl)c2c1CCCc1ccccc1-2,18.1 nM (antagonist),168 nM (antagonist),0.11,–,–,–
